Reference: ChEMBL document CHEMBL1138476 (J Med Chem, 2009)

Tests used:
Canis familiaris [1] = experiment: Effect on respiratory function in spontaneously breathing mongrel dog assessed as change in peak expiratory flow at 5 mg/kg after intravenous infusion for 15 mins (RVb= -8.4+/-6.6 %); assay type: functional, Canis lupus familiaris
Rattus norvegicus [2] = experiment: Effect on acute renal function in rat assessed as change in urine sodium level per 100 gm body weight at 30 mg/kg, po (RVb= 49.9+/-3.1 mg/dl); assay type: functional
Rattus norvegicus [3] = experiment: Effect on acute renal function in rat assessed as change in urine protein level per 100 gm body weight at 30 mg/kg, po (RVb= 12.0+/-2.4 mg/dl); assay type: functional
[4] = Plasma concentration in rat at 30 mg/kg, po after 1 hr; assay type: ADME, organism-based; set-up: dose 30 mg/kg, route oral
Method in brief: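 Rats (n = 9, renal function study) given 30 mg/kg po; plasma levels measured in a separate cohort dosed the same way, sampled at 1 and 5 h after dosing.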

Canis familiaris [5] = experiment: Effect on respiratory function in spontaneously breathing mongrel dog assessed as change in minute volume at 5 mg/kg after intravenous infusion for 6 mins (RVb= -3.6+/-7.5 %); assay type: functional, Canis lupus familiaris
Canis familiaris [6] = experiment: Effect on respiratory function in spontaneously breathing mongrel dog assessed as change in minute volume at 5 mg/kg after intravenous infusion for 15 mins (RVb= -4.7+/-3.4 %); assay type: functional, Canis lupus familiaris
Canis familiaris [7] = experiment: Effect on respiratory function in spontaneously breathing mongrel dog assessed as change in pulmonary compliance at 5 mg/kg after intravenous infusion for 15 mins (RVb= 0.8+/-2.0 %); assay type: functional, Canis lupus familiaris
Canis familiaris [8] = experiment: Effect on respiratory function in spontaneously breathing mongrel dog assessed as change in mean arterial pressure at 5 mg/kg after intravenous infusion for 6 mins (RVb= 1.5+/-0.9 %); assay type: functional, Canis lupus familiaris, Artery
Canis familiaris [9] = experiment: Effect on respiratory function in spontaneously breathing mongrel dog assessed as change in mean arterial pressure at 5 mg/kg after intravenous infusion for 15 mins (RVb= 2.1+/-1.5 %); assay type: functional, Canis lupus familiaris, Artery
[10] = AUC in Beagle dog at 1 mg/kg, po by cassette dosing; assay type: ADME, organism-based, Canis lupus familiaris; set-up: dose 1 mg/kg, route oral; details: plasma
Rattus norvegicus [11] = experiment: Ex vivo receptor occupancy of CRF receptor in rat brain at 0.3 mg/kg, po by [125I]sauvagine binding and autoradiography relative to control; assay type: functional
Method in brief: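 Rats were given 0.3, 1, 3, 10 or 30 mg/kg po in 0.25% Methocel 60 min before sacrifice. Brains were removed, sectioned and frozen at −80 °C. Ex vivo CRF receptor binding gave occupancy relative to vehicle-treated rats, reported as mean ± SEM.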

Canis familiaris [12] = experiment: Cardiovascular activity in mechanically ventilated mongrel dog at assessed as increase in contractility at 3 mg/kg to 5 mg/kg, iv by dose escalation study

Structure (SMILES): CC[C@@H](C)Nc1nc(C)nc2c(-c3ccc(OC)nc3C)c(C)nn12 [PEXACERFONT]
- Activity (Canis familiaris [1]): -0.1%
- Activity (Rattus norvegicus [2]): 58.4 mg/dL
- Activity (Rattus norvegicus [3]): 6.6 mg/dL
- concentration at 1 h [4]: 3.99 µM
- Activity (Canis familiaris [5]): 28.1%
- Activity (Canis familiaris [6]): 0.6%
- Activity (Canis familiaris [7]): -2.2%
- Activity (Canis familiaris [8]): 3.8%
- Activity (Canis familiaris [9]): 1.2%
- AUC [10]: 2.02 µM·h
- Activity (Rattus norvegicus [11]): 37%
- Activity (Canis familiaris [12]): 200 mmHg/s
